# High-throughput results as filed in PubChem.
# Compounds with a hit are over-represented: about 4.9% of the library has one in this group of screens.
# STAT1 act: activators of IFN-gamma induced STAT1 signaling; NIH 3T3 STAT1-luciferase reporter, luminescence; 100% = IFN-gamma alone, no compound; activation (% of control), % at 5.5 µM; actives 2.6% (n = 200,000); AID 932;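 active = activation above the screen-wide mean activation plus 3 SD, cut at about 130% in these data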;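 also: raw ratio to IFN-gamma control signal so 100% means no change and 0% no light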
# STAT3 act: STAT3 signaling activation; activation (% of control), % at 5.6 µM; actives 0.91% (n = 190,000); U3A cells, IL-6 STAT3-luciferase reporter, luminescence; 100% = signal with IL-6 EC80 alone;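 active = activation above the screen-wide mean of compound activation plus 3 SD, cut at about 130% in these data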;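 also: 0% = background luminescence of wells with medium and substrate only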
#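 Material: STAT3-luciferase reporter U3A cells; Probe or stimulus: IL-6 (33 ng/mL); Incubation: compound pre-incubation 1 h before IL-6, then 6 h stimulation at 37 °C; Technique: luminescence from STAT3-driven luciferase reporter; Evaluation: % activation versus median of IL-6-stimulated wells; Controls: IL-6-only high control.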
# APP 5'UTR act: APP 5'UTR luciferase reporter activation. AID 1276. actives 1% (n = 190,000). SH-SY5Y APP 5'UTR luciferase reporter, luminescence; zero percent = DMSO vehicle wells. activation, % at 2 µM;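 active = activation above a set limit, based on mean plus 3 SD of controls, cut at about 140% in these data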
# NF-kB expr up: NF-kB expression increase, human neuronal cells; NF-kB reporter expression; active compounds read high; fold change at 12.5 µM; actives 1.6% (n = 190,000); AID 1239; in the data active = fold change above about 3.3
# STAT3 inh-1: reduces IL-6 driven STAT3 reporter signal; inhibition, % at 5.5 µM; U3A cells, IL-6 STAT3-luciferase reporter, luminescence; host cell line lacks STAT1; actives 0.89% (n = 190,000);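 active = inhibition above the mean inhibition across all screened compounds plus 3 SD, cut at about 44% in these data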;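 also: 0% = DMSO only wells and 100% = 100 µM nifuroxazide control wells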
# STAT1 inh: reduces IFN-gamma driven STAT1 reporter signal; AID 920; actives 0.35% (n = 200,000); NIH 3T3 STAT1-luciferase reporter, luminescence; inhibition, % at 5.5 µM;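 active = inhibition above a set limit, the mean inhibition across all tested compounds plus 3 SD, cut at about 34% in these data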;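 also: 0% = IFN-gamma with DMSO and 100% = IFN-gamma with 300 µM nifuroxazide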
# STAT3 inh-2: STAT3 inhibition, confirmation assay; actives 45% (n = 1,200); inhibition, % at 5.7 µM; U3A cells, IL-6 STAT3 luciferase reporter, luminescence; cell line lacks STAT1; shares compounds with STAT3 inh-1;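 active = inhibition above the hit cutoff computed for the primary STAT3 screen, cut at about 44% in these data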;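 also: 0% = IL-6 plus DMSO and 100% = IL-6 plus nifuroxazide control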
# NFkB inh 2: counter-screen for STAT3 inhibitors: NF-kappaB inhibition | shares compounds with STAT3 inh-1 | HEK293T NF-kB luciferase reporter, TNF-alpha induced | inhibition, % at 5.7 µM | actives 36% (n = 1,200) | AID 1308;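 active = inhibition above the mean of solvent-only control wells plus 3 SD, cutoff set per campaign, cut at about 13% in these data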;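 also: 0% = TNF-alpha with DMSO and 100% = TNF-alpha with MG high control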
# STAT1 inh STAT3c: inhibits STAT1, counter-screen to STAT3 inhibitors; shares compounds with STAT3 inh-1; NIH 3T3 STAT1-luciferase reporter, IFN-gamma induced, luminescence; actives 27% (n = 1,200); AID 1317; inhibition, % at 5.7 µM;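 active = inhibition above the mean plus 3 SD of solvent-only control wells, limit set per screening run, cut at about 16% in these data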;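 also: 0% = DMSO with IFN-gamma and 100% = nifuroxazide control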
# Numbers without * were called inactive; nt = no result given; ! = a repeat was not active.
SMILES,STAT1 act,STAT3 act,APP 5'UTR act,NF-kB expr up,STAT3 inh-1,STAT1 inh,STAT3 inh-2,NFkB inh 2,STAT1 inh STAT3c
Cc1ccc(N2C(=O)c3ccccc3C2O)nc1 (stereo not drawn),99.3,40.0,113.4,1.3,73.6*,1.6,43.8*,8.1,-20.8
CCOc1ccc(S(=O)(=O)NCc2ccncc2)cc1,73.8,26.8,-12.9,0.56,88.5*,28.4,81.6*,33.7*,23.5*
c1ccc2[nH]c(-c3ccncc3)nc2c1,88.2,89.6,18.9,1.22,15.4,10.7,nt,nt,nt
CCOC(=O)c1sc(=NC(=O)c2ccc(C)c(C)c2)n(C)c1C,127.2,99.2,129.2,1.02,4.5,-30.7,nt,nt,nt
CSc1ccc(Cl)c(C(=O)Nc2ccc(Cl)cn2)c1,92.4,81.5,-23.6,1.18,23.8,6.4,nt,nt,nt
Oc1cccc(-c2nc3ccccc3s2)c1,103.1,41.6,116.1,9.04*,73.6*,-3.4,36.8,13.4*,-11.6
COc1ccccc1C(=O)NCc1ccc(-c2nc3ccccc3s2)cc1,91.4,56.5,33.8,0.6,50.8*,9.4,-17.4,9.1,-81.2
Cc1cccc(N2CCN(C(=O)CSCc3c(C)noc3C)CC2)c1C,79.9,45.7,12.1,0.89,69.6*,22.0,59.1*,11.3,14.3
CCOc1ccc(C(=O)NCc2cccs2)cc1,100.1,114.3,nt,1.73,-13.9,-5.1,nt,nt,nt
Cc1nn(C(=O)CNS(=O)(=O)c2ccccc2)c(C)c1Sc1ccc(Cl)cc1,111.0,106.2,-4.9,1.11,-4.8,-12.3,nt,nt,nt
CCOC(=O)c1c(NC(=O)C2CCCCC2C(=O)O)sc2c1CCCCC2 (stereo not drawn),98.4,100.5,-1.4,0.95,8.7,2.0,nt,nt,nt
NC(=S)n1[nH]c(-c2ccc([N+](=O)[O-])cc2)c(N=Nc2ccc(Cl)cc2)c1=O,73.0,51.4,-30.4,0.57,61.1*,27.2,53.7*,13.5*,36.8*
CC1CCC(C(C)C)C(OC(=O)Cn2c(-c3ccccc3)[n+](C)c3ccccc32)C1 (stereo not drawn),82.2,56.8,19.4,0.77,52.8*!,20.2,34.3,3.1,22.2*
CCOC(=O)Cc1csc(NC(=O)CCCCCN2C(=O)c3ccccc3C2=O)n1,93.3,95.1,2.3,1.06,10.0,7.3,nt,nt,nt
O=C(Nc1ccc(NC(=O)c2cc3ccccc3o2)cc1)c1ccc2c(c1)OCCO2,78.5,63.5,-66.7,1.12,46.7*,24.3,50.6*,53.9*,23.3*
CCC1=NN(C(=O)Cc2ccc(OC)c(OC)c2)C(O)(C(F)(F)F)C1 (stereo not drawn),106.1,98.5,9.8,1.28,2.6,-6.8,nt,nt,nt
Cc1cnc(NC(=O)c2ccncc2)s1,114.4,113.7,8.5,1.36,-11.3,-18.9,nt,nt,nt
COc1ccc(C(C)(C)C)cc1NC(=O)c1cc(S(=O)(=O)N(C)C)ccc1N1CCCC1,98.7,111.5,-12.1,0.68,-18.8,1.5,nt,nt,nt
CC(=O)c1cn(CC(=O)NCc2cccnc2)c2ccccc12,93.2,94.3,-7.5,1.09,10.2,7.4,nt,nt,nt
CCOCCCn1c(SCc2nc3ccccc3s2)nc2ccccc2c1=O,118.1,124.7,28.6,0.93,-28.5,-20.3,nt,nt,nt
c1csc(-c2csc3ncnc(NCCCN4CCOCC4)c23)c1,86.4,64.9,-12.6,0.92,46.3*,14.8,31.0,8.2,15.4
COc1cc2c(cc1OC)C(C)N(C(=S)NC(=O)c1ccccc1)CC2 (stereo not drawn),82.0,97.7,-8.1,0.78,9.6,17.5,nt,nt,nt
COc1ccc(C(=O)CSc2nnc(Cn3cnc4ccccc43)o2)cc1,90.6,42.4,11.3,0.69,73.3*,10.3,48.7*,14.4*,2.4
Cc1cc(/C=N/NC(=O)c2cccs2)c(C)n1-c1ccccc1,81.1,45.8,162.8*,1.28,67.6*,20.6,11.6,27.4*,-79.1
O=C(Nc1ccc2c(c1)C(=O)N(CC1CCCO1)C2=O)c1ccc(Cl)c(Cl)c1 (stereo not drawn),110.2,41.1,0.2,1.1,72.2*,-11.1,61.6*,14.5*,-16.4
SMILES,STAT1 act,STAT3 act,APP 5'UTR act,NF-kB expr up,STAT3 inh-1,STAT1 inh,STAT3 inh-2,NFkB inh 2,STAT1 inh STAT3c
CCc1ccc(NC(=O)c2cc(C(C)C)on2)cc1,121.1,65.2,136.8*,7.98*,48.3*,-23.2,9.3,-35.7,-105.3
Cc1c(NC(=O)CN2C(=O)NC(C)(c3ccccc3)C2=O)c(=O)n(-c2ccccc2)n1C (stereo not drawn),97.4,95.2,6.3,1.01,9.1,2.9,nt,nt,nt
Cc1cc(/C([O-])=C(/C(=S)Nc2ccc(F)cc2)[n+]2ccccc2)c(C)n1Cc1ccccc1Cl,102.9,107.3,-8.1,0.99,-3.9,-6.5,nt,nt,nt
O=C(CCl)N(c1ccccc1)c1c[nH]c2ccccc12,69.2,63.8,-32.0,0.41,44.8*,33.7,30.9,18.7*,27.8*
Cc1ccccc1C(=O)NC(CC(C)C)C(=O)NN1C(=O)c2ccccc2C1=O (stereo not drawn),98.5,108.7,-1.6,1.02,-5.2,0.2,nt,nt,nt
O=[N+]([O-])c1cccc(-c2nc3ccc([N+](=O)[O-])cc3[nH]2)c1,122.9,81.9,22.1,1.63,25.7,-22.3,nt,nt,nt
O=C(O)C1CCCCC1C(=O)NCCc1ccc(F)cc1 (stereo not drawn),104.7,99.3,-2.5,1.1,5.3,-6.8,nt,nt,nt
O=C(NC1CCCc2ccccc21)c1cccc(S(=O)(=O)N2CCOCC2)c1 (stereo not drawn),98.6,110.8,-2.4,1.04,-11.6,0.0,nt,nt,nt
CCc1cc2cc(OC)ccc2nc1SCC(=O)NNC(=O)c1ccco1,103.9,107.0,25.4,nt,-1.7,-3.8,nt,nt,nt
CCOc1ccc(-c2nc(C#N)c(NCc3ccco3)o2)cc1,93.6,90.2,12.7,1.18,14.4,6.8,nt,nt,nt
C=CCNCCCCOc1ccc(OCC)cc1,101.7,105.4,-6.3,1.13,-0.1,-1.8,nt,nt,nt
Nc1nc(SCC(=O)Nc2ncc(C(F)(F)F)cc2Cl)n[nH]1,98.4,98.4,3.0,0.93,10.8,1.9,nt,nt,nt
CCc1ccc(NC(=O)c2cc(C)on2)cc1,115.3,62.7,200.5*,5.79*,49.3*,-16.8,11.8,-33.7,-87.1
Cc1ccc(Cl)cc1N1CCN(C(=O)COc2ccc(S(=O)(=O)NC(C)C)cc2)CC1,90.4,55.5,45.0,0.71,60.0*,10.6,49.4*,10.0,10.2
C=CCN=C1NN=C(c2cc(C)n(CC=C)c2C)CS1,77.5,38.0,57.5,0.25,73.5*,25.3,49.5*,26.4*,2.4
COc1ccc(-n2c(-c3ccc(Br)cc3)c[n+]3c2SC(C)C3)cc1 (stereo not drawn),83.8,65.6,36.6,0.78,45.9*,17.1,40.7,-5.1,22.2*
